{"source": "paper PMC4893637", "about": "(Theranostics, 2016)", "key": {"[1]": {"biological_target": "Recombinant human PSMA (rhPSMA) (Homo sapiens, UniProt Q04609)", "sequence (Q04609 whole entry)": "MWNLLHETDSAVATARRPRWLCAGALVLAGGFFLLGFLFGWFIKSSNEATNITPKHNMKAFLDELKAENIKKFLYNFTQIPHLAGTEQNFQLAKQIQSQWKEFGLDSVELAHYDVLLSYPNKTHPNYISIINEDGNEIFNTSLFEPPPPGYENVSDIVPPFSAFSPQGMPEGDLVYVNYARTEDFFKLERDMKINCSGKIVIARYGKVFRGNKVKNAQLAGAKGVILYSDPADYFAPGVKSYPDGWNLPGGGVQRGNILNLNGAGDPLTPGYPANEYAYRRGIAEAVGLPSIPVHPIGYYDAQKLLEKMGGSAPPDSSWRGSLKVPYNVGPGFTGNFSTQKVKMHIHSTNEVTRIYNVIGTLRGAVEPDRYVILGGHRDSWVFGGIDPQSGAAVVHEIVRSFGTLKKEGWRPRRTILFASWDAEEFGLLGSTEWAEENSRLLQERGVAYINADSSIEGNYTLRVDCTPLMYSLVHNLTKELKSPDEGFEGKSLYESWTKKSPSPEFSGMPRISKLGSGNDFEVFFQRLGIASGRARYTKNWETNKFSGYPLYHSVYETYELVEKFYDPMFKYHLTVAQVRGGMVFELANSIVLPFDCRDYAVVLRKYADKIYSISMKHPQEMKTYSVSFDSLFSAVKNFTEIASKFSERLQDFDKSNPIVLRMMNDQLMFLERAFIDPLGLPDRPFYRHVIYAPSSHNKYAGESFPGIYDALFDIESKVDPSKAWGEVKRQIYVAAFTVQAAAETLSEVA", "assay": "NAALADase assay", "format": "biochemical"}, "[2]": {"biological_target": "PSMA positive LNCaP cells (Homo sapiens, UniProt Q04609)", "sequence (Q04609 whole entry)": "as above", "assay": "Internalization assay on LNCaP cells", "format": "cell-based", "conditions": "30 nM radiolabeled compound, 45 min; 177Lu-labeled, except CIM 99mTc-labeled", "method_in_brief": "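Poly-L-lysine-coated wells were seeded with 10⁵ LNCaP cells in RPMI (10% FCS, 1% L-glutamine) and held overnight at 37 °C. Cells took up 30 nM radiolabelled test compound in Opti-MEM for 45 min at 37 °C or 4 °C, with 2-PMPA block or DMSO, in triplicate. Surface-bound tracer came off in two 5-min 50 mM glycine pH 2.8 washes and internalized tracer in 0.3 M NaOH lysate. All fractions were gamma-counted against a ligand standard.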"}, "[3]": {"system": "BALB/c nude mouse LNCaP xenograft", "assay": "MicroPET in LNCaP xenograft mouse", "format": "in vivo", "conditions": "68Ga-labeled, i.v.", "method_in_brief": "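Purified 68Ga-labelled test conjugates (50 MBq/nmol) were sterile-filtered and 100 µl injected into the tail vein of BALB/c nude mice bearing LNCaP xenografts under 2% sevoflurane. Two tracers were compared in the same mouse. Blocking used 100-fold excess of unlabelled compound, imaged 2 h post-injection.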"}}}
{"smiles": "O=C(O)CC[C@H](NC(=O)N[C@@H](CCCCNC(=O)[C@H](Cc1ccc2ccccc2c1)NC(=O)[C@H]1CC[C@H](CNC(=O)CN2CCN(CC(=O)O)CCN(CC(=O)O)CCN(CC(=O)O)CC2)CC1)C(=O)O)C(=O)O", "note": "[DOTA conjugate]", "values": [{"measurement": "IC50", "setting": "[1]", "result": "0.8 ± 0.3", "unit": "nM"}, {"measurement": "Absolute value of compound inside of the cells (amount internalized)", "setting": "[2]", "result": "3.7 ± 4.6", "unit": "%"}, {"measurement": "Time after which the amount in the tumor begins to decrease", "setting": "[3]", "result": "approximately 15 min"}]}
